# Source: ChEMBL document CHEMBL3739387, “Discovery and SAR of Novel and Selective Inhibitors of Urokinase Plasminogen Activator (uPA) with an Imidazo[1,2-a]pyridine Scaffold” (J Med Chem, 2015)
# Calls of active or inactive are those of the source. The calls are words filed in the database; no cut-off is given here.
# What was measured:
# [1] = target: T1, Urokinase-type plasminogen activator (Homo sapiens, UniProt P00749); experiment: Inhibition of human uPA using pyro-Glu-Gly-Arg-pNA as substrate assessed as para-nitroaniline release from substrate measured for 5 mins by spectrophotometric assay
# [2] = target: T2, Prothrombin (Homo sapiens, UniProt P00734); experiment: Inhibition of human plasma thrombin using pyroGlu-Pro-Arg-pNA-HCl as substrate measured for 5 mins by spectrophotometric assay; format: cell-free
# Method in brief: (§1)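 Thrombin from human plasma with pyroGlu-Pro-Arg-pNA (CS-21(66), Km 400 μM) at 415 μM in assay. 50 mM HEPES pH 8.2. pNA release at 405 nm over 5 min at 37 °C, in duplicate.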
# [3] = target: T3, Tissue-type plasminogen activator (Homo sapiens, UniProt P00750); experiment: Inhibition of recombinant human tPA using H-D-Ile-Pro-L-Arg-pNA-2HCl as substrate measured for 5 mins by spectrophotometric assay
# Target sequence in this assay (P00750 whole entry): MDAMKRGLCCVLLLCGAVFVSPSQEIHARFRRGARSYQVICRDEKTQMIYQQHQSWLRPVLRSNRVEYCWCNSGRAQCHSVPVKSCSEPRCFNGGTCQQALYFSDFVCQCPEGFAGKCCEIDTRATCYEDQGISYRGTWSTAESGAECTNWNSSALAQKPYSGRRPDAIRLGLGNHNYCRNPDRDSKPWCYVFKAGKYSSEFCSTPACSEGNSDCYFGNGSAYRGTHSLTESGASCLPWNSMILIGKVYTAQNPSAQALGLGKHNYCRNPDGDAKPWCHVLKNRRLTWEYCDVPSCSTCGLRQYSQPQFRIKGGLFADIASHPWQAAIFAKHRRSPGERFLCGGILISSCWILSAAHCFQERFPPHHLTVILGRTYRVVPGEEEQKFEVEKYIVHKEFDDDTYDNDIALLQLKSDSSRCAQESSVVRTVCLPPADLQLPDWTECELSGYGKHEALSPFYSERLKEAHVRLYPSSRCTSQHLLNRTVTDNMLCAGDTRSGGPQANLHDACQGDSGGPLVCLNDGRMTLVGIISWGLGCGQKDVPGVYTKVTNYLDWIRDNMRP
# [4] = target: T4, Coagulation factor X (Homo sapiens, UniProt P00742); experiment: Inhibition of purified human factor 10a using Suc-Ile-Glu(gammaPip)-GlyArg-pNa-HCl as substrate measured for 5 mins by spectrophotometric assay
# Method in brief: (§2)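 Purified human factor Xa, substrate Suc-Ile-Glu(γPip)-Gly-Arg-pNA (CS-11(32)) at 411 μM in assay. HEPES pH 8.2. Read at 405 nm for 5 min at 37 °C, duplicate wells.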
# [5] = target: T5, Plasminogen (Homo sapiens, UniProt P00747); experiment: Inhibition of human plasma plasmin using pyroGlu-Pro-Arg-pNA-HCl as substrate measured for 5 mins by spectrophotometric assay; format: cell-free
# Method in brief: (§3)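 Plasmin purified from human plasma. Substrate pyroGlu-Pro-Arg-pNA (CS-21(66), Km 400 μM) at 400 μM in assay. HEPES pH 7.0, 37 °C, absorbance at 405 nm followed for 5 min, duplicates.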
# [6] = target: T6, Plasma kallikrein (Homo sapiens, UniProt P03952); experiment: Inhibition of human plasma kallikrein using D-Pro-Phe-Arg-pNA-2HCl as substrate measured for 5 mins by spectrophotometric assay; format: cell-free
# Method in brief: (§4)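 Human plasma kallikrein, chromogenic substrate CS-31(02) (Km 269 μM) at 269 μM in assay. 50 mM HEPES at pH 7.4. Absorbance at 405 nm over 5 min at 37 °C, duplicates.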
# [7] = Inhibition of bovine pancreatic trypsin using Nalpha-benzoyl-D,L-Arg-pNA-HCl as substrate measured for 5 mins by spectrophotometric assay; design: species or system Bos taurus
# [8] = target: T7, Coagulation factor VII (Homo sapiens) (UniProt P08709); experiment: Inhibition of purified human factor 7a using MeSO2-Cha-Abu-Arg-pNA as substrate at 100 uM measured for 5 mins by spectrophotometric assay
# T7 sequence (whole entry): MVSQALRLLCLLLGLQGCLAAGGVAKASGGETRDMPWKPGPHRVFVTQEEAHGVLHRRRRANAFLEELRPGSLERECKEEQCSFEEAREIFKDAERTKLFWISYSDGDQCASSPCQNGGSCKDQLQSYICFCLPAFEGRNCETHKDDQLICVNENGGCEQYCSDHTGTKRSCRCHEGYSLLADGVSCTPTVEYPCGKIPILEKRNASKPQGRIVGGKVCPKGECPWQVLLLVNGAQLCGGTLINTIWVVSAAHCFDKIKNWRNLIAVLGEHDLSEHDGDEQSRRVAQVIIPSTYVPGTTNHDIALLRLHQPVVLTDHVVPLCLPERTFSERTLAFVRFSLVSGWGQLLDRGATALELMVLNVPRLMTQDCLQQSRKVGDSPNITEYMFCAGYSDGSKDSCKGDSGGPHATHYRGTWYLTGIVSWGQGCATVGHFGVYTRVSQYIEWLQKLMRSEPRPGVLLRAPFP
# Method in brief: (§5)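 Purified human plasma FVIIa with tissue factor (Innovin) present. MeSO2-Cha-Abu-Arg-pNA at 800 μM in assay. Buffer 50 mM HEPES pH 7.5, 100 mM NaCl, 5 mM CaCl2, 0.1% BSA.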
# [9] = target: T2, Prothrombin; experiment: Inhibition of human plasma thrombin using pyroGlu-Pro-Arg-pNA-HCl as substrate at 100 uM measured for 5 mins by spectrophotometric assay; format: cell-free; method in brief: as §1
# [10] = target: T3, Tissue-type plasminogen activator; experiment: Inhibition of recombinant human tPA using H-D-Ile-Pro-L-Arg-pNA-2HCl as substrate at 100 uM measured for 5 mins by spectrophotometric assay
# Target sequence in this assay (P00750 36-562 limits assumed): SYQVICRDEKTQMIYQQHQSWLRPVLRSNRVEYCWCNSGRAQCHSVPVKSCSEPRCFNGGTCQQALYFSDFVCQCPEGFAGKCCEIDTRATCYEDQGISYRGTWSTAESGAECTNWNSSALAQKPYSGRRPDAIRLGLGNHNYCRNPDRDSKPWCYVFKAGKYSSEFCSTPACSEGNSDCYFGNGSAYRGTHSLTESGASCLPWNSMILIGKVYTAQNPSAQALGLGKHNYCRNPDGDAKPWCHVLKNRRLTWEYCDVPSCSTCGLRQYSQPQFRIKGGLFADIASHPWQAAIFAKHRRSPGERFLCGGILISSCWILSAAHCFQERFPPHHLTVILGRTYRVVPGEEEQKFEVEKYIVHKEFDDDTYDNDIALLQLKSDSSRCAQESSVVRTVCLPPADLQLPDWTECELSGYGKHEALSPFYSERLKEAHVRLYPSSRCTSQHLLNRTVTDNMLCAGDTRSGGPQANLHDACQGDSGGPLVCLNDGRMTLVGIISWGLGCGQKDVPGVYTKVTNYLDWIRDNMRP
# [11] = target: T4, Coagulation factor X; experiment: Inhibition of purified human factor 10a using Suc-Ile-Glu(yPip)-GlyArg-pNa-HCl as substrate at 100 uM measured for 5 mins by spectrophotometric assay; method in brief: as §2
# [12] = target: T5, Plasminogen; experiment: Inhibition of human plasma plasmin using pyroGlu-Pro-Arg-pNA-HCl as substrate at 100 uM measured for 5 mins by spectrophotometric assay; format: cell-free; method in brief: as §3
# [13] = target: T6, Plasma kallikrein; experiment: Inhibition of human plasma kallikrein using D-Pro-Phe-Arg-pNA-2HCl as substrate at 100 uM measured for 5 mins by spectrophotometric assay; format: cell-free; method in brief: as §4
# [14] = species on record: Bos taurus; experiment: Inhibition of bovine pancreatic trypsin using Na-benzoyl-D,L-Arg-pNA-HCl as substrate at 100 uM measured for 5 mins by spectrophotometric assay
# [15] = species on record: Homo sapiens; experiment: Selectivity index, ratio of IC50 for human plasma thrombin to IC50 for human uPA
# [16] = species on record: Homo sapiens; experiment: Selectivity index, ratio of IC50 for recombinant human tPA to IC50 for human uPA
# [17] = species on record: Homo sapiens; experiment: Selectivity index, ratio of IC50 for purified human factor 10a to IC50 for human uPA
# [18] = species on record: Homo sapiens; experiment: Selectivity index, ratio of IC50 for human plasma plasmin to IC50 for human uPA
# [19] = species on record: Homo sapiens; experiment: Selectivity index, ratio of IC50 for human plasma kallikrein to IC50 for human uPA
# [20] = Selectivity index, ratio of IC50 for bovine pancreatic trypsin to IC50 for human uPA
# [21] = species on record: Homo sapiens; experiment: Selectivity index, ratio of IC50 for purified human factor 7a to IC50 for human uPA
# [22] = target: T8, Coagulation factor VII (Homo sapiens, UniProt P08709); experiment: Inhibition of purified human factor 7a using MeSO2-Cha-Abu-Arg-pNA as substrate measured for 5 mins by spectrophotometric assay; method in brief: as §5
# T8 sequence (P08709 whole entry): T7 sequence (whole entry)
# [23] = target: T1, Urokinase-type plasminogen activator; experiment: Reversible inhibition of human uPA using pyro-Glu-Gly-Arg-pNA as substrate assessed as para-nitroaniline release from substrate measured for 5 mins by spectrophotometry based enzyme kinetics assay
# [24] = target: T1, Urokinase-type plasminogen activator; experiment: Tight binding inhibition of human uPA using pyro-Glu-Gly-Arg-pNA as substrate assessed as para-nitroaniline release from substrate measured for 5 mins by spectrophotometry based enzyme kinetics assay
# [25] = target: T1, Urokinase-type plasminogen activator; experiment: Slow dissociating inhibition of human uPA using pyro-Glu-Gly-Arg-pNA as substrate assessed as para-nitroaniline release from substrate measured for 5 mins by spectrophotometry based enzyme kinetics assay
# T5 sequence (P00747 97-580 limits assumed): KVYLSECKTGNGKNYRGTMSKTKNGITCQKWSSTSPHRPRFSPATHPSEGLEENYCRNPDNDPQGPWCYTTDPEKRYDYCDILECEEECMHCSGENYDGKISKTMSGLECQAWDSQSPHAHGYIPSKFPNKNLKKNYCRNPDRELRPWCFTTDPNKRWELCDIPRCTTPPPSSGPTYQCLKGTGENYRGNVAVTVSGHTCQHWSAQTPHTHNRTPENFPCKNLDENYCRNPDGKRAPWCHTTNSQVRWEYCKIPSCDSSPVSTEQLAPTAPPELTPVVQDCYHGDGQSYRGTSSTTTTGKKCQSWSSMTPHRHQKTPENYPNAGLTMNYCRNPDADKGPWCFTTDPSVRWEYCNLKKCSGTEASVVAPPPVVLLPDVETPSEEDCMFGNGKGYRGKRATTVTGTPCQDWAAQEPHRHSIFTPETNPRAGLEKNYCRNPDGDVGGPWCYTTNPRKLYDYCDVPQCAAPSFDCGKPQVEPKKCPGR
# T5 sequence (P00747 581-810 limits assumed): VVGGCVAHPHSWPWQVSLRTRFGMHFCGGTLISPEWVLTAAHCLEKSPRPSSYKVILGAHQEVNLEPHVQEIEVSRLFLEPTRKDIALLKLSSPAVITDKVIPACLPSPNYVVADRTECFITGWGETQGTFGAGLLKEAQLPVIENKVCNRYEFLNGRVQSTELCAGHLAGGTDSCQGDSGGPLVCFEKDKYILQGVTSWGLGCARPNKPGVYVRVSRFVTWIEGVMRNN
# T4 sequence (P00742 41-179 limits assumed): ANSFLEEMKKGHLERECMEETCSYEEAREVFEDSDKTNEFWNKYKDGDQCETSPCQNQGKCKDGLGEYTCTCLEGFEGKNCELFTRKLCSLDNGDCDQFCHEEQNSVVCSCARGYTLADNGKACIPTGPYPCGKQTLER
# T4 sequence (P00742 235-488 limits assumed): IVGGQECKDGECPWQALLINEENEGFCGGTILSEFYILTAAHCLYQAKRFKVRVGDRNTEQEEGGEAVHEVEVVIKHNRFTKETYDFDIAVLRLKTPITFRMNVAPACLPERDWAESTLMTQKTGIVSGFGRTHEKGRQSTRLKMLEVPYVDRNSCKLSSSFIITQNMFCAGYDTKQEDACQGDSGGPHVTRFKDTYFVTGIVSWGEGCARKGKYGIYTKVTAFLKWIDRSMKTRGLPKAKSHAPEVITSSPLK
# T6 sequence (P03952 20-390 limits assumed): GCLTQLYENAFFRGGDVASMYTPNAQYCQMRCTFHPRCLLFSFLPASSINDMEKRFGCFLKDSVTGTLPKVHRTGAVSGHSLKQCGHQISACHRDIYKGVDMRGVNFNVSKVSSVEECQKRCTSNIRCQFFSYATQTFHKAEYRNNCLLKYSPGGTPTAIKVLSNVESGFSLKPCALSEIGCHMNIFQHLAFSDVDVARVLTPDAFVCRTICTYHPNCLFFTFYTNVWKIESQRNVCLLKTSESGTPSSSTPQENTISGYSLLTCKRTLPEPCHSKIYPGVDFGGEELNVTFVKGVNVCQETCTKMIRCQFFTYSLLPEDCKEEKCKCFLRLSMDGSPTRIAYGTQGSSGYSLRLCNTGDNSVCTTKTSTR
# T6 sequence (P03952 391-638 limits assumed): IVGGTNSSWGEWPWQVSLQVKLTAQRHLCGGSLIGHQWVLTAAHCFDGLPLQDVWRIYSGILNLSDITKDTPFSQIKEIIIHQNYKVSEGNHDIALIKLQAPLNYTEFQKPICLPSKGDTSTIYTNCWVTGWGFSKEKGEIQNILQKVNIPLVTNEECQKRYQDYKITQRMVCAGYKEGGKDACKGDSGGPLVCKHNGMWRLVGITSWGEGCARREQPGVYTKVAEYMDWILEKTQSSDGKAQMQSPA
smiles,measurement,setting,value
CCCCNC(=O)c1ccn2c(NCc3ccc(NC(=N)N)cc3)cnc2c1,IC50,[1],0.097 µM
same,IC50,[2],> 100 µM
same,IC50,[3],> 100 µM
same,IC50,[4],> 100 µM
same,IC50,[5],> 100 µM
same,IC50,[6],> 100 µM
same,IC50,[7],> 100 µM
same,inhibition,[8],1.4%
same,inhibition,[9],19.2%
same,inhibition,[10],8%
same,inhibition,[11],41.8%
same,inhibition,[12],13.6%
same,inhibition,[13],2.8%
same,inhibition,[14],42.7%
same,Ratio IC50,[15],> 1000
same,Ratio IC50,[16],> 1000
same,Ratio IC50,[17],> 1000
same,Ratio IC50,[18],> 1000
same,Ratio IC50,[19],> 1000
same,Ratio IC50,[20],> 1000
same,Ratio IC50,[21],> 1000
same,IC50,[22],> 100 µM
same,inhibition,[23],Active
same,inhibition,[24],Active
same,inhibition,[25],Active
